ChEMBL document CHEMBL3739391, “Development of a potent and selective cell penetrant Legumain inhibitor” (Bioorg Med Chem Lett, 2015)
The source made the active and inactive calls. The calls are words filed in the database; no cut-off is given here.

Experiments:
Legumain = biological target: T1, Legumain (Homo sapiens, UniProt Q99538); experiment: Inhibition of recombinant human legumain using Z-Ala-Ala-Asn-MCA substrate measured every 2 mins for 60 mins by microplate reader analysis
T1 sequence (Q99538 whole entry): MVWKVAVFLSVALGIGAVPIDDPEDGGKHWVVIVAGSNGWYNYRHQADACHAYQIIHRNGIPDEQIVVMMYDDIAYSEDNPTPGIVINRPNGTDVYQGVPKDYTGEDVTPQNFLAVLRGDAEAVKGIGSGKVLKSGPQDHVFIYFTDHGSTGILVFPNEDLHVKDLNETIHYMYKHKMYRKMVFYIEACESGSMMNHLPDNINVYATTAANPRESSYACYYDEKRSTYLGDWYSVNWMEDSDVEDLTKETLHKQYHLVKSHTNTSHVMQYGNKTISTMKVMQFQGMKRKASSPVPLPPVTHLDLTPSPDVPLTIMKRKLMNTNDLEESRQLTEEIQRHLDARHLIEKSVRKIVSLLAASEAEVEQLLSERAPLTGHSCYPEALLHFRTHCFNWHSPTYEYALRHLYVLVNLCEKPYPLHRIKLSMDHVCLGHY

Legumain (Homo sapiens) [1] = biological target: T2, Legumain (Homo sapiens) (UniProt Q99538); experiment: Inhibition of legumain in human MCF7 cells using Z-Ala-Ala-Asn-MCA substrate at 30 uM incubated for 24 hrs by microplate reader analysis; assay type: cell-based
T2 sequence (whole entry): T1 sequence (Q99538 whole entry)
Method in brief: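 MCF7 cells incubated with compound at 37 °C for 24 h. Media then removed, cells washed with assay buffer and lysed. Intracellular legumain activity read in the lysate with fluorogenic substrate. Run in triplicate.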

MCF7 [2] = experiment: Cytotoxicity against human MCF7 cells assessed as cell death at 30 uM incubated for 96 hrs by MTT assay; assay type: functional; settings: MCF7, 96 h
Method in brief: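 MCF7 breast cancer cells were exposed to compound for 96 h, with DMSO vehicle as the control. Viability was read by MTT assay, n = 6.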

Caspase-8 = Caspase-8 (Homo sapiens, UniProt Q14790); experiment: Inhibition of recombinant caspase 8 (unknown origin) using IETD-AFC fluorogenic substrate
Cathepsin S = Cathepsin S (Homo sapiens, UniProt P25774); experiment: Inhibition of recombinant cathepsin S (unknown origin) using ZVVR-AMC fluorogenic substrate
Cathepsin B = Cathepsin B (Homo sapiens, UniProt P07858); experiment: Inhibition of recombinant cathepsin B (unknown origin) using Z-Leu-Arg-AMC fluorogenic substrate
Caspase-3 = biological target: T3, Caspase-3 (Homo sapiens, UniProt P42574); experiment: Inhibition of recombinant caspase 3 (unknown origin) using DEVD-AFC fluorogenic substrate
T3 sequence (P42574 whole entry): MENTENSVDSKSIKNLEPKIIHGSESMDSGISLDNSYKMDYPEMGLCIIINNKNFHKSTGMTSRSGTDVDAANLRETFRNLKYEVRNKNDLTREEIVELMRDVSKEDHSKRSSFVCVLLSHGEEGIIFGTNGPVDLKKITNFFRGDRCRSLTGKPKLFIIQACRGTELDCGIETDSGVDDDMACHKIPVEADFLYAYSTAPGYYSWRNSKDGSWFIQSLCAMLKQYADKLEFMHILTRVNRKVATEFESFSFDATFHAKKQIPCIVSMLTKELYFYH

[3] = biological target: T4, Ubiquitin carboxyl-terminal hydrolase 17 (Homo sapiens, UniProt Q6R6M4); experiment: Inhibition of USP17 in human HEK293T cells using fluorogenic substrate ub-rhodamine110 preincubated for 30 mins followed by substrate addition measured every 4 mins for 1 hr by microplate reader analysis; assay type: cell-based, HEK-293T
T4 sequence (Q6R6M4 whole entry): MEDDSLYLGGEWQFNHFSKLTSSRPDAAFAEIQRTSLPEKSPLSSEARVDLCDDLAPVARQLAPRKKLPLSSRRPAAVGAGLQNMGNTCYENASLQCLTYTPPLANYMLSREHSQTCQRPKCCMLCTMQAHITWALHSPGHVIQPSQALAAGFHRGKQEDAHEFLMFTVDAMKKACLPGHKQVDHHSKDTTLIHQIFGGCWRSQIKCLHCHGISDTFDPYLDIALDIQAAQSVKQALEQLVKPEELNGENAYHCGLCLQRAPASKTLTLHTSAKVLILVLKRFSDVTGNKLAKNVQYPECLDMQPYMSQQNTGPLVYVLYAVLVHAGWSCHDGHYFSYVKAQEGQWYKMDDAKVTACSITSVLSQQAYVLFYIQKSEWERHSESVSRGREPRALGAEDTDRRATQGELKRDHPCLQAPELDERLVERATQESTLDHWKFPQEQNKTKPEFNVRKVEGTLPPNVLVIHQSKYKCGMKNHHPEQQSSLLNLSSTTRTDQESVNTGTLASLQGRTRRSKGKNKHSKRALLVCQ

[4] = Cytotoxicity against human MCF10A cells assessed as cell death at 150 uM incubated for 96 hrs by MTT assay; assay type: functional; settings: MCF-10A
T47D = experiment: Cytotoxicity against human T47D cells assessed as cell viability at 30 uM incubated for 96 hrs by MTT assay; assay type: functional; settings: read-out: Activity
Method in brief: (§1)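 MTT viability read-out after 96 h exposure. Compared with DMSO vehicle control. n = 6.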

[5] = Cytotoxicity against human PC3 cells assessed as cell viability at 30 uM incubated for 96 hrs by MTT assay; assay type: functional; settings: PC-3, 96 h, read-out: Activity; method in brief: as §1
[6] = Cytotoxicity against human DU145 cells assessed as cell viability at 30 uM incubated for 96 hrs by MTT assay; assay type: functional; settings: DU-145, 96 h, read-out: Activity; method in brief: as §1
MCF7 [7] = experiment: Antimetastatic activity in human MCF7 cells assessed as inhibition of colony formation efficiency at 5 uM after 2 weeks by soft agar anchorage-independent growth assay; assay type: functional; settings: MCF7, 336 h
Method in brief: (§2)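 Soft agar anchorage-independent colony formation in MCF7 and PC3 cells over 2 weeks. Compound and media refreshed every 4 days. Colonies quantified relative to DMSO vehicle-treated cells. n = 5.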

[8] = Antimetastatic activity in human PC3 cells assessed as inhibition of colony formation efficiency at 2.5 uM after 2 weeks by soft agar anchorage-independent growth assay; assay type: functional; settings: PC-3, 336 h; method in brief: as §2
Legumain (Homo sapiens) [9] = biological target: T2, Legumain (Homo sapiens); experiment: Inhibition of legumain in human MCF7 cells using Z-Ala-Ala-Asn-MCA substrate at 30 uM incubated for 48 hrs by microplate reader analysis; assay type: cell-based

Caspase-8, sequence (Q14790 217-374 limits assumed): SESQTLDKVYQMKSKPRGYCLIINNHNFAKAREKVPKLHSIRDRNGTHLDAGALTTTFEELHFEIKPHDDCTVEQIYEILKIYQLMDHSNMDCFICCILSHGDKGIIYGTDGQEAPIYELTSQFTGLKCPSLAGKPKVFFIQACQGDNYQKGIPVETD
Caspase-8, sequence (Q14790 385-479 limits assumed): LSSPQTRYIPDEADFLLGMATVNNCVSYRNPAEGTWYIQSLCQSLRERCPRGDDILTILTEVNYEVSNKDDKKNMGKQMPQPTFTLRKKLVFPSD
Cathepsin S, sequence (P25774 whole entry): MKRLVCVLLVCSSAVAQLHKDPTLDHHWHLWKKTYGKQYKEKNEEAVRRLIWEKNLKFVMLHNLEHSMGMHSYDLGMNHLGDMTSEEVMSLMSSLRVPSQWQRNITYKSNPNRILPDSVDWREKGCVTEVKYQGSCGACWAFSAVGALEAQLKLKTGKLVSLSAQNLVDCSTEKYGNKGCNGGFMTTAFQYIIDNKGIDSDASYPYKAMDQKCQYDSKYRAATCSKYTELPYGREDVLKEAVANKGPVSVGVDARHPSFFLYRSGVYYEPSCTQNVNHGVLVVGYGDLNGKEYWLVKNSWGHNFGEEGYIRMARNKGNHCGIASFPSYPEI

Structure (SMILES) | IC50 (Legumain) [µM] | inhibition (Legumain (Homo sapiens) [1]) [%] | also measured
N#C[C@H](CC(N)=O)NC(=O)[C@@H]1CCCN1S(=O)(=O)c1ccc(C(F)(F)F)cc1 | 0.332 | 0 | 
N#C[C@H](CC(N)=O)NC(=O)[C@@H]1CCCN1S(=O)(=O)c1ccc(F)cc1 | 0.269 | 0 | 
N#C[C@H](CC(N)=O)NC(=O)[C@@H]1CCCN1S(=O)(=O)c1ccc(-c2ccccc2)cc1 | 0.012 | 47 | mortality at 30 µM (MCF7 [2]): 45%; IC50 (Caspase-8): > 50 µM; IC50 (Cathepsin S): > 50 µM; IC50 (Cathepsin B): > 50 µM; IC50 (Caspase-3): > 50 µM; IC50 [3]: > 50 µM; mortality at 150 µM [4]: 0%
CC(C)(C)c1ccc(-c2ccc(S(=O)(=O)N3CCC[C@H]3C(=O)N[C@H](C#N)CC(N)=O)cc2)cc1 | 0.071 | 90 | mortality at 30 µM (MCF7 [2]): 81%; viability at 30 µM (T47D): > 50%; viability at 30 µM [5]: > 50%; viability at 30 µM [6]: > 50%; inhibition at 5 µM (MCF7 [7]): 50%; inhibition at 2.5 µM [8]: 50%; IC50 (Caspase-8): > 50 µM; IC50 (Cathepsin S): > 50 µM; IC50 (Cathepsin B): > 50 µM; IC50 (Caspase-3): > 50 µM; IC50 [3]: > 50 µM; mortality at 150 µM [4]: 0%; inhibition (Legumain (Homo sapiens) [9]): Active
COc1ccc(-c2ccc(S(=O)(=O)N3CCC[C@H]3C(=O)N[C@H](C#N)CC(N)=O)cc2)cc1 | 0.006 | 90 | mortality at 30 µM (MCF7 [2]): 58%; IC50 (Caspase-8): > 50 µM; IC50 (Cathepsin S): > 50 µM; IC50 (Cathepsin B): > 50 µM; IC50 (Caspase-3): > 50 µM; IC50 [3]: > 50 µM; mortality at 150 µM [4]: 0%
CC(C)Oc1ccc(-c2ccc(S(=O)(=O)N3CCC[C@H]3C(=O)N[C@H](C#N)CC(N)=O)cc2)cc1 | 0.969 | 49 | 
N#C[C@H](CC(N)=O)NC(=O)[C@@H]1CCCN1S(=O)(=O)c1ccc(Cl)cc1Cl | 0.593 | 0 | 
COc1ccc(S(=O)(=O)N2CCC[C@H]2C(=O)N[C@H](C#N)CC(N)=O)cc1 | > 10 |  | 
N#C[C@H](CC(N)=O)NC(=O)[C@@H]1CCCN1S(=O)(=O)c1ccc(Br)cc1 | 0.282 | 0 | 

Now from value to molecule, other results behind:

IC50 (Legumain) [µM] | inhibition (Legumain (Homo sapiens) [1]) [%] | Structure (SMILES) | also measured
0.073 | 90 | CCOc1ccc(-c2ccc(S(=O)(=O)N3CCC[C@H]3C(=O)N[C@H](C#N)CC(N)=O)cc2)cc1 | 
0.121 | 52 | N#C[C@H](CC(N)=O)NC(=O)[C@@H]1CCCN1S(=O)(=O)c1ccc(-c2ccc(C(F)(F)F)cc2)cc1 | 
0.049 | 49 | N#C[C@H](CC(N)=O)NC(=O)[C@@H]1CCCN1S(=O)(=O)c1ccc(-c2ccc3c(c2)OCO3)cc1 | 
0.033 | 40 | N#C[C@H](CC(N)=O)NC(=O)[C@@H]1CCCN1S(=O)(=O)c1ccc(-c2ccc(F)cc2)cc1 | 
0.033 | 0 | N#Cc1ccc(-c2ccc(S(=O)(=O)N3CCC[C@H]3C(=O)N[C@H](C#N)CC(N)=O)cc2)cc1 | 
0.032 | 0 | Cc1ccc(-c2ccc(S(=O)(=O)N3CCC[C@H]3C(=O)N[C@H](C#N)CC(N)=O)cc2)cc1 | 
0.071 | 42 | CCc1ccc(-c2ccc(S(=O)(=O)N3CCC[C@H]3C(=O)N[C@H](C#N)CC(N)=O)cc2)cc1 | 
0.047 | 42 | N#C[C@H](CC(N)=O)NC(=O)[C@@H]1CCCN1S(=O)(=O)c1ccc(-c2cccc(F)c2)cc1 | 
0.035 | 29 | N#C[C@H](CC(N)=O)NC(=O)[C@@H]1CCCN1S(=O)(=O)c1ccc(-c2ccccc2Cl)cc1 | 
0.005 | 75 | CC(C)c1ccc(-c2ccc(S(=O)(=O)N3CCC[C@H]3C(=O)N[C@H](C#N)CC(N)=O)cc2)cc1 | 
0.073 | 0 | N#C[C@H](CC(N)=O)NC(=O)[C@@H]1CCCN1S(=O)(=O)c1ccc(Cl)cc1 | 
0.045 | 64 | N#C[C@H](CC(N)=O)NC(=O)[C@@H]1CCCN1S(=O)(=O)c1ccc(-c2ccc(Cl)cc2)cc1 | 
